# “And” between values parts separate entries of the source, which are not always exact repeats. Identical values can stand only once.
# System: U2OS
# Assay: Multiplex assay against U2OS
# Format: toxicity, cell-based
# Conditions: human
# How it was run: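 Live cells were stained at seeding with Hoechst33342, BioTracker Green Microtubule Cytoskeleton Dye, MitoTracker Red and Annexin V Alexa Fluor 680, then imaged on a CQ1 microscope at 37°C and 5% CO2 after compound addition. CellPathfinder machine-learning gating split cells into Hoechst high-intensity objects or normal cells. Normal cells were split into healthy, pyknosed or fragmented nuclei, and pyknosed cells into mitotic or apoptotic. Tubulin, mitochondrial-mass and membrane-permeability phenotypes are per cents of healthy-nucleus cells.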
# [1] = 12 h, 1 µM, compound concentration 1 uM
# [2] = 12 h, 10 µM, compound concentration 10 uM
# [3] = 24 h, 1 µM, compound concentration 1 uM
# [4] = 24 h, 10 µM, compound concentration 10 uM
# [5] = 48 h, 1 µM, compound concentration 1 uM
# [6] = 48 h, 10 µM, compound concentration 10 uM
smiles,measurement,setting,value
C[C@@H]1C[C@H]2[C@@H]3CCC4=CC(=O)C=C[C@]4(C)[C@@]3(F)[C@@H](O)C[C@]2(C)[C@@]1(O)C(=O)CO [DEXAMETHASONE],Population Apoptotic (%),[1],77% and 80%
same,Population Fragmented Nuclei (%),[1],21% and 20%
same,Population Healthy Nuclei (%),[1],70% and 75%
same,Population Hoechst High Intensity Objects (%),[1],2% and 0%
same,Population Membrane Permeable-Phenotype (%),[1],2% and 4%
same,Population Mitochondria Different-Phenotype (%),[1],0% and 1%
same,Population Mitotic Cells (%),[1],22% and 20%
same,Population Normal (%),[1],97% and 99%
same,Population Pyknosed Nuclei (%),[1],7% and 4%
same,Population Tubulin-Different-Phenotype (%),[1],1% and 3%
same,Total Cell Count,[1],238 and 124
same,Population Apoptotic (%),[2],80% and 84%
same,Population Fragmented Nuclei (%),[2],20% and 16%
same,Population Healthy Nuclei (%),[2],69% and 76%
same,Population Hoechst High Intensity Objects (%),[2],2% and 0%
same,Population Membrane Permeable-Phenotype (%),[2],6% and 7%
same,Population Mitochondria Different-Phenotype (%),[2],1% and 2%
same,Population Mitotic Cells (%),[2],19% and 15%
same,Population Normal (%),[2],97% and 100%
same,Population Pyknosed Nuclei (%),[2],9% and 7%
same,Population Tubulin-Different-Phenotype (%),[2],2% and 3%
same,Total Cell Count,[2],319
same,Population Apoptotic (%),[3],96% and 90%
same,Population Fragmented Nuclei (%),[3],19% and 18%
same,Population Healthy Nuclei (%),[3],71% and 73%
same,Population Hoechst High Intensity Objects (%),[3],2%
same,Population Membrane Permeable-Phenotype (%),[3],4% and 6%
same,Population Mitochondria Different-Phenotype (%),[3],2% and 0%
same,Population Mitotic Cells (%),[3],4% and 9%
same,Population Normal (%),[3],97%
same,Population Pyknosed Nuclei (%),[3],8% and 7%
same,Population Tubulin-Different-Phenotype (%),[3],2% and 4%
same,Total Cell Count,[3],288
same,Population Apoptotic (%),[4],82% and 75%
same,Population Fragmented Nuclei (%),[4],17% and 14%
same,Population Healthy Nuclei (%),[4],74% and 79%
same,Population Hoechst High Intensity Objects (%),[4],1% and 0%
same,Population Membrane Permeable-Phenotype (%),[4],6%
same,Population Mitochondria Different-Phenotype (%),[4],0% and 2%
same,Population Mitotic Cells (%),[4],17% and 25%
same,Population Normal (%),[4],98% and 99%
same,Population Pyknosed Nuclei (%),[4],7% and 5%
same,Population Tubulin-Different-Phenotype (%),[4],2%
same,Total Cell Count,[4],378 and 219
same,Population Apoptotic (%),[5],84% and 71%
same,Population Fragmented Nuclei (%),[5],20% and 17%
same,Population Healthy Nuclei (%),[5],72% and 74%
same,Population Hoechst High Intensity Objects (%),[5],1% and 2%
same,Population Membrane Permeable-Phenotype (%),[5],1% and 3%
same,Population Mitochondria Different-Phenotype (%),[5],1% and 3%
same,Population Mitotic Cells (%),[5],16% and 28%
same,Population Normal (%),[5],98% and 97%
same,Population Pyknosed Nuclei (%),[5],6% and 7%
same,Population Tubulin-Different-Phenotype (%),[5],0% and 4%
same,Total Cell Count,[5],391 and 186
same,Population Apoptotic (%),[6],92% and 86%
same,Population Fragmented Nuclei (%),[6],14% and 16%
same,Population Healthy Nuclei (%),[6],77% and 76%
same,Population Hoechst High Intensity Objects (%),[6],2%
same,Population Membrane Permeable-Phenotype (%),[6],4% and 5%
same,Population Mitochondria Different-Phenotype (%),[6],1% and 0%
same,Population Mitotic Cells (%),[6],7% and 13%
same,Population Normal (%),[6],97%
same,Population Pyknosed Nuclei (%),[6],8% and 7%
same,Population Tubulin-Different-Phenotype (%),[6],1%
same,Total Cell Count,[6],497 and 294
Cl.NCCc1ccc(O)c(O)c1 [DOPAMINE HYDROCHLORIDE],Population Apoptotic (%),[1],100% and 83%
same,Population Fragmented Nuclei (%),[1],23% and 15%
same,Population Healthy Nuclei (%),[1],67% and 72%
same,Population Hoechst High Intensity Objects (%),[1],3% and 1%
same,Population Membrane Permeable-Phenotype (%),[1],5% and 8%
same,Population Mitochondria Different-Phenotype (%),[1],1% and 2%
same,Population Mitotic Cells (%),[1],0% and 16%
same,Population Normal (%),[1],96% and 98%
same,Population Pyknosed Nuclei (%),[1],9% and 11%
same,Population Tubulin-Different-Phenotype (%),[1],2% and 5%
same,Total Cell Count,[1],237 and 104
same,Population Apoptotic (%),[2],80% and 75%
same,Population Fragmented Nuclei (%),[2],21% and 18%
same,Population Healthy Nuclei (%),[2],65% and 76%
same,Population Hoechst High Intensity Objects (%),[2],3% and 0%
same,Population Membrane Permeable-Phenotype (%),[2],2% and 4%
same,Population Mitochondria Different-Phenotype (%),[2],1%
same,Population Mitotic Cells (%),[2],20% and 25%
same,Population Normal (%),[2],96% and 100%
same,Population Pyknosed Nuclei (%),[2],12% and 4%
same,Population Tubulin-Different-Phenotype (%),[2],1%
same,Total Cell Count,[2],204 and 95
same,Population Apoptotic (%),[3],90% and 80%
same,Population Fragmented Nuclei (%),[3],18% and 14%
same,Population Healthy Nuclei (%),[3],69% and 77%
same,Population Hoechst High Intensity Objects (%),[3],4% and 1%
same,Population Membrane Permeable-Phenotype (%),[3],7% and 4%
same,Population Mitochondria Different-Phenotype (%),[3],2% and 1%
same,Population Mitotic Cells (%),[3],10% and 20%
same,Population Normal (%),[3],95% and 98%
same,Population Pyknosed Nuclei (%),[3],11% and 7%
same,Population Tubulin-Different-Phenotype (%),[3],5% and 2%
same,Total Cell Count,[3],263 and 132
same,Population Apoptotic (%),[4],92% and 87%
same,Population Fragmented Nuclei (%),[4],18% and 15%
same,Population Healthy Nuclei (%),[4],70% and 77%
same,Population Hoechst High Intensity Objects (%),[4],2% and 0%
same,Population Membrane Permeable-Phenotype (%),[4],4% and 1%
same,Population Mitochondria Different-Phenotype (%),[4],0%
same,Population Mitotic Cells (%),[4],8% and 12%
same,Population Normal (%),[4],97% and 99%
same,Population Pyknosed Nuclei (%),[4],10% and 7%
same,Population Tubulin-Different-Phenotype (%),[4],1%
same,Total Cell Count,[4],245 and 111
same,Population Apoptotic (%),[5],90% and 89%
same,Population Fragmented Nuclei (%),[5],17% and 14%
same,Population Healthy Nuclei (%),[5],70% and 73%
same,Population Hoechst High Intensity Objects (%),[5],2%
same,Population Membrane Permeable-Phenotype (%),[5],5% and 7%
same,Population Mitochondria Different-Phenotype (%),[5],3% and 4%
same,Population Mitotic Cells (%),[5],9% and 10%
same,Population Normal (%),[5],97%
same,Population Pyknosed Nuclei (%),[5],11%
same,Population Tubulin-Different-Phenotype (%),[5],4% and 3%
same,Total Cell Count,[5],363 and 172
same,Population Apoptotic (%),[6],85% and 100%
same,Population Fragmented Nuclei (%),[6],18% and 14%
same,Population Healthy Nuclei (%),[6],66% and 76%
same,Population Hoechst High Intensity Objects (%),[6],2% and 1%
same,Population Membrane Permeable-Phenotype (%),[6],7% and 2%
same,Population Mitochondria Different-Phenotype (%),[6],3% and 2%
same,Population Mitotic Cells (%),[6],14% and 0%
same,Population Normal (%),[6],97% and 98%
same,Population Pyknosed Nuclei (%),[6],14% and 8%
same,Population Tubulin-Different-Phenotype (%),[6],5% and 2%
same,Total Cell Count,[6],338 and 179
CNC[C@H](O)c1ccc(O)c(O)c1 [EPINEPHRINE],Population Apoptotic (%),[1],88% and 80%
same,Population Fragmented Nuclei (%),[1],35% and 17%
same,Population Healthy Nuclei (%),[1],56% and 77%
same,Population Hoechst High Intensity Objects (%),[1],2% and 0%
same,Population Membrane Permeable-Phenotype (%),[1],5% and 7%
same,Population Mitochondria Different-Phenotype (%),[1],1% and 2%
same,Population Mitotic Cells (%),[1],11% and 20%
same,Population Normal (%),[1],97% and 100%
same,Population Pyknosed Nuclei (%),[1],7% and 5%
same,Population Tubulin-Different-Phenotype (%),[1],2% and 4%
same,Total Cell Count,[1],229 and 92
same,Population Apoptotic (%),[2],92% and 86%
same,Population Fragmented Nuclei (%),[2],41% and 33%
same,Population Healthy Nuclei (%),[2],45% and 50%
same,Population Hoechst High Intensity Objects (%),[2],6% and 9%
same,Population Membrane Permeable-Phenotype (%),[2],7% and 6%
same,Population Mitochondria Different-Phenotype (%),[2],1% and 2%
same,Population Mitotic Cells (%),[2],8% and 13%
same,Population Normal (%),[2],93% and 90%
same,Population Pyknosed Nuclei (%),[2],13% and 15%
same,Population Tubulin-Different-Phenotype (%),[2],4% and 6%
same,Total Cell Count,[2],199 and 105
same,Population Apoptotic (%),[3],84% and 75%
same,Population Fragmented Nuclei (%),[3],28% and 19%
same,Population Healthy Nuclei (%),[3],64% and 68%
same,Population Hoechst High Intensity Objects (%),[3],2%
same,Population Membrane Permeable-Phenotype (%),[3],6% and 7%
same,Population Mitochondria Different-Phenotype (%),[3],1% and 5%
same,Population Mitotic Cells (%),[3],15% and 25%
same,Population Normal (%),[3],97%
same,Population Pyknosed Nuclei (%),[3],7% and 11%
same,Population Tubulin-Different-Phenotype (%),[3],2% and 1%
same,Total Cell Count,[3],278 and 105
same,Population Apoptotic (%),[4],94% and 100%
same,Population Fragmented Nuclei (%),[4],39% and 31%
same,Population Healthy Nuclei (%),[4],50% and 45%
same,Population Hoechst High Intensity Objects (%),[4],9% and 11%
same,Population Membrane Permeable-Phenotype (%),[4],11% and 2%
same,Population Mitochondria Different-Phenotype (%),[4],5% and 0%
same,Population Mitotic Cells (%),[4],5% and 0%
same,Population Normal (%),[4],90% and 88%
same,Population Pyknosed Nuclei (%),[4],10% and 22%
same,Population Tubulin-Different-Phenotype (%),[4],6% and 2%
same,Total Cell Count,[4],195 and 96
same,Population Apoptotic (%),[5],87% and 92%
same,Population Fragmented Nuclei (%),[5],24% and 18%
same,Population Healthy Nuclei (%),[5],66% and 72%
same,Population Hoechst High Intensity Objects (%),[5],0%
same,Population Membrane Permeable-Phenotype (%),[5],9% and 4%
same,Population Mitochondria Different-Phenotype (%),[5],5% and 3%
same,Population Mitotic Cells (%),[5],12% and 7%
same,Population Normal (%),[5],99%
same,Population Pyknosed Nuclei (%),[5],9%
same,Population Tubulin-Different-Phenotype (%),[5],4% and 2%
same,Total Cell Count,[5],333 and 150
same,Population Apoptotic (%),[6],92% and 94%
same,Population Fragmented Nuclei (%),[6],41% and 36%
same,Population Healthy Nuclei (%),[6],44% and 40%
same,Population Hoechst High Intensity Objects (%),[6],10% and 17%
same,Population Membrane Permeable-Phenotype (%),[6],15% and 24%
same,Population Mitochondria Different-Phenotype (%),[6],8% and 13%
same,Population Mitotic Cells (%),[6],7% and 5%
same,Population Normal (%),[6],89% and 82%
same,Population Pyknosed Nuclei (%),[6],14% and 23%
same,Population Tubulin-Different-Phenotype (%),[6],10% and 13%
same,Total Cell Count,[6],215 and 87

# From ChEMBL document CHEMBL5724801, “EUbOPEN Chemogenomics Library - Multiplex” (2024)
